In ChEMBL document CHEMBL1144242, “Synthesis and antituberculosis activity of 5-methyl/trifluoromethoxy-1H-indole-2,3-dione 3-thiosemicarbazone derivatives” (Bioorg Med Chem, 2008) one finds IC90 and selectivity ratio data, which are given here for 67 compounds.

The subject of series [1] is Mycobacterium tuberculosis. Put plainly: Antitubercular activity against Mycobacterium tuberculosis H37Rv after 4 days by microplate alamar blue assay. It counts as functional. The settings on record: 96 h. Put shortly: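 M. tuberculosis H37Rv (ATCC 27294) in BACTEC 12B medium by MABA; 10 twofold dilutions, usually 100 to 0.19 µg/mL; final titer as printed; 37 °C, Alamar Blue added from day 4 once control wells turned pink, read 24 h later (ex 530/em 590 nm). MIC: lowest concentration giving 90% fluorescence reduction vs controls, taken as IC90 from dose-response curve fit.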
(In general: Alamar Blue is a resazurin reagent that responds to reducing activity.)

A short description of series [2]: Selectivity index, ratio of IC50 for african green monkey Vero cells to IC90 for Mycobacterium tuberculosis H37Rv. It counts as toxicity, cell-based. The note with it: read-out: Selectivity Index. Put shortly: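 SI = VERO cell IC50 / M. tuberculosis H37Rv MIC. VERO cells exposed 72 h at concentrations up to 10x the H37Rv MIC; viability by MTT (CellTiter 96); IC50 from dose-response curve fit. MIC from MABA against H37Rv in BACTEC 12B medium, 37 °C, 90% fluorescence reduction defining IC90.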

As a reminder, the IC90 is the concentration at which the effect reaches the 90% level.

The structures appear in SMILES notation. Converted amounts (≈) assume the structure as drawn.

As to `CN1C(=O)/C(=N\NC(=S)Nc2ccccc2)c2cc(OC(F)(F)F)ccc21`, the IC90 in series [1] was more than 100 µg/mL.

For `Cc1ccc(NC(=S)N/N=C2\C(=O)Nc3ccc(C)cc32)cc1`, in series [1], the IC90 was more than 100 µg/mL.

On to `C=CCNC(=S)N/N=C1\C(=O)N(C)c2ccc(C)cc21`, for which the concentration for an effect of 90% (IC90) in series [1] was more than 100 µg/mL.

`CNC(=S)N/N=C1\C(=O)N(C)c2ccc(C)cc21` had an IC90 in series [1] of more than 100 µg/mL.

The compound `O=C1/C(=N\NC(=S)Nc2ccc(Br)cc2)c2cc(OC(F)(F)F)ccc2N1CN1CCOCC1` registered an IC90 in series [1] of 3.03 µg/mL (≈ 5.43 µM). In addition, the selectivity ratio in series [2] worked out at 2.46.

As for `O=C1/C(=N\NC(=S)Nc2ccc([N+](=O)[O-])cc2)c2cc(OC(F)(F)F)ccc2N1CN1CCOCC1`, the IC90 in series [1] is more than 100 µg/mL.

In series [1], `CNC(=S)N/N=C1\C(=O)Nc2ccc(C)cc21` showed an IC90 of more than 100 µg/mL.

On to `Cc1ccc2c(c1)/C(=N/NC(=S)Nc1ccc(Cl)cc1)C(=O)N2C`, for which the IC90 in series [1] is more than 100 µg/mL.

For the compound `CNC(=S)N/N=C1\C(=O)N(CN2CCOCC2)c2ccc(OC(F)(F)F)cc21`, the IC90 in series [1] is more than 100 µg/mL.

In series [1], `CCNC(=S)N/N=C1\C(=O)N(CN2CCOCC2)c2ccc(OC(F)(F)F)cc21` displayed an IC90 of more than 100 µg/mL.

For the compound `Cc1ccc2c(c1)/C(=N/NC(=S)NCc1ccccc1)C(=O)N2C`, the concentration for an effect of 90% (IC90) in series [1] is more than 100 µg/mL.

In the case of `Cc1ccc2c(c1)/C(=N/NC(=S)Nc1ccc(F)cc1)C(=O)N2C`, the IC90 in series [1] was more than 100 µg/mL.

For `CN1C(=O)/C(=N\NC(=S)Nc2ccc(Cl)cc2)c2cc(OC(F)(F)F)ccc21`, in series [1], the IC90 was more than 100 µg/mL.

Regarding `Cc1ccc(NC(=S)N/N=C2\C(=O)N(CN3CCOCC3)c3ccc(OC(F)(F)F)cc32)cc1`, in series [1], the IC90 was more than 100 µg/mL.

In turn, `CN1C(=O)/C(=N\NC(=S)Nc2ccc(Br)cc2)c2cc(OC(F)(F)F)ccc21` returned an IC90 in series [1] of more than 100 µg/mL.

`Cc1ccc2c(c1)/C(=N/NC(=S)Nc1ccccc1)C(=O)N2C` yielded an IC90 in series [1] of more than 100 µg/mL.

Compound `Cc1ccc(NC(=S)N/N=C2\C(=O)N(C)c3ccc(C)cc32)cc1` gave an IC90 in series [1] of more than 100 µg/mL.

In series [1], `CN1C(=O)/C(=N\NC(=S)Nc2ccc(F)cc2)c2cc(OC(F)(F)F)ccc21` had an IC90 of more than 100 µg/mL.

As for `O=C1/C(=N\NC(=S)NC2CCCCC2)c2cc(OC(F)(F)F)ccc2N1CN1CCOCC1`, the IC90 in series [1] was determined as 5.69 µg/mL (≈ 11.7 µM). The selectivity ratio in series [2] stood at 4.12.

In series [1], `O=C1/C(=N\NC(=S)NCc2ccccc2)c2cc(OC(F)(F)F)ccc2N1CN1CCOCC1` gave a 90% effect concentration (IC90) of more than 100 µg/mL.

Take `O=C1/C(=N\NC(=S)Nc2ccccc2)c2cc(OC(F)(F)F)ccc2N1CN1CCOCC1`: the IC90 in series [1] is more than 100 µg/mL.

Compound `CCCCNC(=S)N/N=C1\C(=O)N(CN2CCOCC2)c2ccc(OC(F)(F)F)cc21` showed an IC90 in series [1] of more than 100 µg/mL.

As to `Cc1ccc2c(c1)/C(=N/NC(=S)Nc1ccc(Br)cc1)C(=O)N2`, the IC90 in series [1] is more than 100 µg/mL.

`Cc1ccc2c(c1)/C(=N/NC(=S)NC1CCCCC1)C(=O)N2C` came in with an IC90 in series [1] of more than 100 µg/mL.

As to `C=CCNC(=S)N/N=C1\C(=O)N(C)c2ccc(OC(F)(F)F)cc21`, the IC90 in series [1] was more than 100 µg/mL.

In series [1], `CCCCNC(=S)N/N=C1\C(=O)N(C)c2ccc(OC(F)(F)F)cc21` returned an IC90 of more than 100 µg/mL.

Turning to `Cc1ccc2c(c1)/C(=N/NC(=S)Nc1ccccc1Br)C(=O)N2C`, in series [1], the IC90 was more than 100 µg/mL.

On to `Cc1ccc2c(c1)/C(=N/NC(=S)Nc1ccc([N+](=O)[O-])cc1)C(=O)N2C`, for which, in series [1], the IC90 is more than 100 µg/mL.

In the case of `CNC(=S)N/N=C1\C(=O)N(C)c2ccc(OC(F)(F)F)cc21`, the IC90 in series [1] was more than 100 µg/mL.

For `CN1C(=O)/C(=N\NC(=S)NC2CCCCC2)c2cc(OC(F)(F)F)ccc21`, the IC90 in series [1] is more than 100 µg/mL.

`CN1C(=O)/C(=N\NC(=S)NCc2ccccc2)c2cc(OC(F)(F)F)ccc21` registered an IC90 in series [1] of more than 100 µg/mL.

As for `O=C1Nc2ccc(OC(F)(F)F)cc2/C1=N/NC(=S)Nc1ccccc1`, in series [1], the IC90 was more than 100 µg/mL.

Take `Cc1ccc(NC(=S)N/N=C2\C(=O)Nc3ccc(OC(F)(F)F)cc32)cc1`: in series [1], the IC90 was more than 100 µg/mL.

With `O=C1Nc2ccc(OC(F)(F)F)cc2/C1=N/NC(=S)Nc1ccc(F)cc1`, it took 1.55 µg/mL (≈ 3.88 µM) to reach the 90% level in series [1] (IC90). Also, the selectivity ratio in series [2] is 1.64.

`Cc1ccc2c(c1)/C(=N/NC(=S)Nc1cccc(Br)c1)C(=O)N2` showed an IC90 in series [1] of 1.49 µg/mL (≈ 3.83 µM). Besides, the selectivity ratio in series [2] was determined as 0.473.

The compound `O=C1Nc2ccc(OC(F)(F)F)cc2/C1=N/NC(=S)NCc1ccccc1` had an IC90 in series [1] of more than 100 µg/mL.

In series [1], `CCCCNC(=S)N/N=C1\C(=O)N(C)c2ccc(C)cc21` showed an IC90 of more than 100 µg/mL.

In the case of `Cc1ccc2c(c1)/C(=N/NC(=S)NCc1ccccc1)C(=O)N2`, the IC90 in series [1] was more than 100 µg/mL.

On to `CNC(=S)N/N=C1\C(=O)Nc2ccc(OC(F)(F)F)cc21`, for which the IC90 in series [1] is more than 100 µg/mL.

`C=CCNC(=S)N/N=C1\C(=O)Nc2ccc(OC(F)(F)F)cc21` gave a concentration for an effect of 90% (IC90) in series [1] of more than 100 µg/mL.

In series [1], `O=C1Nc2ccc(OC(F)(F)F)cc2/C1=N/NC(=S)Nc1ccc(Br)cc1` came in with an IC90 of 1.53 µg/mL (≈ 3.33 µM). Also, in series [2], the selectivity ratio came out at 3.77.

In the case of `CCNC(=S)N/N=C1\C(=O)N(C)c2ccc(C)cc21`, in series [1], the IC90 is more than 100 µg/mL.

The compound `C=CCNC(=S)N/N=C1\C(=O)Nc2ccc(C)cc21` returned an IC90 in series [1] of more than 100 µg/mL.

For `O=C1Nc2ccc(OC(F)(F)F)cc2/C1=N/NC(=S)Nc1ccc(Cl)cc1`, the IC90 in series [1] was 1.52 µg/mL (≈ 3.67 µM). Besides, in series [2], the selectivity ratio came out at 4.2.

In series [1], `Cc1ccc(NC(=S)N/N=C2\C(=O)N(C)c3ccc(OC(F)(F)F)cc32)cc1` showed an IC90 of more than 100 µg/mL.

Compound `O=C1Nc2ccc(OC(F)(F)F)cc2/C1=N/NC(=S)NC1CCCCC1` showed an IC90 in series [1] of more than 100 µg/mL.

In turn, `CCCCNC(=S)N/N=C1\C(=O)Nc2ccc(C)cc21` returned an IC90 in series [1] of 0.911 µg/mL (≈ 3.14 µM). The selectivity ratio in series [2] was 4.82.

As for `Cc1ccc2c(c1)/C(=N/NC(=S)Nc1ccc(F)cc1)C(=O)N2`, in series [1], the 90% effect level (IC90) was put at 1.59 µg/mL (≈ 4.83 µM). Also, the selectivity ratio in series [2] was less than 0.123.

On to `Cc1ccc2c(c1)/C(=N/NC(=S)Nc1ccccc1)C(=O)N2`, for which, in series [1], the 90% effect level (IC90) was put at 1.43 µg/mL (≈ 4.62 µM). Besides, the selectivity ratio in series [2] stood at 0.742.

`CCNC(=S)N/N=C1\C(=O)N(C)c2ccc(OC(F)(F)F)cc21` yielded an IC90 in series [1] of more than 100 µg/mL.

In turn, `CCNC(=S)N/N=C1\C(=O)Nc2ccc(C)cc21` yielded a 90% effect concentration (IC90) in series [1] of more than 100 µg/mL.

In turn, `O=C1/C(=N\NC(=S)Nc2ccc(Cl)cc2)c2cc(OC(F)(F)F)ccc2N1CN1CCOCC1` gave an IC90 in series [1] of 3.04 µg/mL (≈ 5.92 µM). Besides, the selectivity ratio in series [2] was 3.19.

`Cc1ccc2c(c1)/C(=N/NC(=S)NC1CCCCC1)C(=O)N2` gave an IC90 in series [1] of 0.795 µg/mL (≈ 2.51 µM). Besides, the selectivity ratio in series [2] was 1.98.

For `Cc1ccc2c(c1)/C(=N/NC(=S)Nc1ccc(Br)cc1)C(=O)N2C`, the concentration for an effect of 90% (IC90) in series [1] is more than 100 µg/mL.

On to `CN1C(=O)/C(=N\NC(=S)Nc2ccc([N+](=O)[O-])cc2)c2cc(OC(F)(F)F)ccc21`, for which the IC90 in series [1] is more than 100 µg/mL.

In the case of `Cc1ccc2c(c1)/C(=N/NC(=S)Nc1ccc(Cl)cc1)C(=O)N2`, the IC90 in series [1] came out at 3.57 µg/mL (≈ 10.3 µM). Besides, the selectivity ratio in series [2] came to 3.46.

As for `COc1ccc(NC(=S)N/N=C2\C(=O)N(CN3CCOCC3)c3ccc(OC(F)(F)F)cc32)cc1`, the IC90 in series [1] was more than 100 µg/mL.

In turn, `C=CCNC(=S)N/N=C1\C(=O)N(CN2CCOCC2)c2ccc(OC(F)(F)F)cc21` returned an IC90 in series [1] of more than 100 µg/mL.

On to `O=C1/C(=N\NC(=S)Nc2ccc(F)cc2)c2cc(OC(F)(F)F)ccc2N1CN1CCOCC1`, for which the IC90 in series [1] was found to be 3.06 µg/mL (≈ 6.15 µM). The selectivity ratio in series [2] was determined as 0.784.

In the case of `Cc1ccc2c(c1)/C(=N/NC(=S)Nc1cccc(Br)c1)C(=O)N2C`, in series [1], the IC90 was more than 100 µg/mL.

Regarding `COc1ccc(NC(=S)N/N=C2\C(=O)Nc3ccc(OC(F)(F)F)cc32)cc1`, in series [1], the concentration for an effect of 90% (IC90) was more than 100 µg/mL.

In the case of `CCCCNC(=S)N/N=C1\C(=O)Nc2ccc(OC(F)(F)F)cc21`, in series [1], the IC90 was more than 100 µg/mL.

With `CCNC(=S)N/N=C1\C(=O)Nc2ccc(OC(F)(F)F)cc21`, the IC90 in series [1] is more than 100 µg/mL.

The compound `Cc1ccc2c(c1)/C(=N/NC(=S)Nc1ccccc1Br)C(=O)N2` returned an IC90 in series [1] of more than 100 µg/mL.

As for `Cc1ccc2c(c1)/C(=N/NC(=S)Nc1ccc([N+](=O)[O-])cc1)C(=O)N2`, the 90% effect concentration (IC90) in series [1] was more than 100 µg/mL.

As to `O=C1Nc2ccc(OC(F)(F)F)cc2/C1=N/NC(=S)Nc1ccc([N+](=O)[O-])cc1`, the IC90 in series [1] is more than 100 µg/mL.

As for `CO[C@H]1/C=C/O[C@@]2(C)Oc3c(C)c(O)c4c(O)c(c(/C=N/N5CCN(C)CC5)c(O)c4c3C2=O)NC(=O)/C(C)=C\C=C\[C@H](C)[C@H](O)[C@@H](C)[C@@H](O)[C@@H](C)[C@H](OC(C)=O)[C@@H]1C` [RIFAMPIN], the selectivity ratio in series [2] was more than 800.
